# TNAP act hiacc = TNAP (human) activation, high acceptor; P05186; purified TNAP, CDP-star luminescence, 1 M DEA, 30 min; active compounds read high; 0 = EDTA background, 1 = DMSO-only activity; activation factor at 20 µM; 200,000 tested, under 10 active; AID 1136;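 active = activation factor at least 2 at 20 µM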
#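 Control set: EDTA negative control, DMSO positive control / Assay system: human TNAP / Quantity: TNAP 1/800 final / Evaluation: TNAP activation factor scaled between EDTA and DMSO control wells / Measured by: luminescent substrate turnover signal / Compound dosing: one dose, 20 µM / Times: 30 min enzyme reaction at room temperature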
# S1P3 antag = blocks the human S1P3 receptor; CHO S1P3 NFAT-BLA reporter, FRET fluorescence, antagonist mode; inhibition, % at 4.98 µM; Q99500; 170,000 compounds, 0.27% hits;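 active = inhibition above the plate cutoff, the mean inhibition of test wells on that plate plus 3 SD, cut at about 28% in these data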;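 note: cells challenged with S1P at its EC80 of 0.8 µM; blue over green emission ratio from cleaved BLA substrate after 4 h stimulation; 0% = S1P-stimulated wells and 100% = unstimulated DMSO-only wells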
# TNAP inh noacc = TNAP (human) inhibition, acceptor-free conditions; purified TNAP, CDP-star luminescence, 30 min; inhibition, % at 20 µM; 200,000 compounds, 0.26% hits;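 active = tissue-nonspecific alkaline phosphatase inhibition above about 50% at 20 µM in the single-dose screen, limit read from the data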;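 note: 0% = DMSO negative control and 100% = EDTA positive control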
# S1P4 ag = agonists of human S1P4 receptor | O95977 | activation, % at 4.98 µM | S1P4-expressing cell line, agonist reporter assay | 220,000 compounds, 0.35% hits; in the data active = activation above about 11%;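 note: 0% = DMSO vehicle and 100% = reference agonist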
# Target sequence (O95977 whole entry, looked up): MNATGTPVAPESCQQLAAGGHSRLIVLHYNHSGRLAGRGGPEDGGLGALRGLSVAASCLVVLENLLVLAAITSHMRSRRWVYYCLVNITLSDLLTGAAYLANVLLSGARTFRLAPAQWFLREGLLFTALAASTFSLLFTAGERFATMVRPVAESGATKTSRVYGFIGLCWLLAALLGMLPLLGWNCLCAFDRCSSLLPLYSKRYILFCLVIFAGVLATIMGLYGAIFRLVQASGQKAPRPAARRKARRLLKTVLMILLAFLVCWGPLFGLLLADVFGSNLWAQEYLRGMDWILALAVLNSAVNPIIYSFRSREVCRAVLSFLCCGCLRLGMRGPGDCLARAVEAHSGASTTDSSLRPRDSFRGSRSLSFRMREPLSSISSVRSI
# TNAP inh hi DEA = blocks human TNAP under high phosphate acceptor concentration; purified TNAP, CDP-star luminescence, 1 M DEA; 200,000 compounds, 0.03% hits; inhibition, % at 20 µM; P05186;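 active = over 50% inhibition of tissue-nonspecific alkaline phosphatase at 20 µM in the single-dose screen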;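 note: plate controls were DMSO wells for no effect and EDTA-quenched wells as full inhibition for full effect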
# S1P4 antag = antagonists of human S1P4 receptor; inhibition, % at 4.98 µM; 220,000 compounds, 0.26% hits; S1P4-expressing cells, antagonist mode, reporter read-out; in the data active = inhibition above about 29%;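 note: 0% = wells stimulated with agonist and 100% = vehicle wells without agonist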
# Numbers without * were called inactive; x = no result given. Shown are actives, neighbours in structure and some others; about 1.1% of the full set was active somewhere.
SMILES,TNAP act hiacc,S1P3 antag,TNAP inh noacc,S1P4 ag,TNAP inh hi DEA,S1P4 antag
O=c1[nH][nH]c2cc(=O)n(-c3ccc(Cl)cc3)nc12,0.8,-18.1,-2.0,-0.8,15.6,3.3
COC(=O)c1cc(-c2cccs2)[nH]n1,1,-11.4,96.0*,0.2,0.2,-11.3
CCCCn1c(N)c(N(Cc2ccccc2OC)C(=O)COc2ccccc2C#N)c(=O)[nH]c1=O,x,-13.2,x,-1.7,x,-3.3
CCCCC(=O)Nc1ccc(Cl)cn1,1.1,11.2,-18.6,-0.8,-5.6,-15.7
CCC(=O)OCc1c(C(F)(F)F)nn(C)c1Sc1ccc(F)cc1,1,x,0.3,11.0*,-0.7,-2.1
CC(C)(C)OC(=O)N[C@@H](Cc1ccccc1)c1nnc(SCC(=O)O)o1,1,-36.3,-3.2,-0.3,-2.9,17.5
C=CCNC(=S)N1CCN(Cc2ccccc2)CC1,1.1,-18.5,-8.9,1.7,-5.3,1.3
CCn1nc(C)c(NC(=O)/C=C/c2cnn(C)c2)c1C,1.1,x,-12.3,-1.1,-6.5,-6.1
Cc1ccc(C)c(N(CC(=O)NC(C)(C)C)C(=O)CNC(=O)c2cccs2)c1,1,-10.8,-6.7,0.7,-2.3,-15.4
O=C(O)c1cc(-c2ccccc2Cl)n[nH]1,0.9,x,96.2*,-0.2,10.5,-9.7
COc1ccc(C2CC(=O)n3nc(C45CC6CC(CC(C6)C4)C5)nc3S2)cc1OC (configuration not stated),1,2.4,88.4*,-0.4,1.0,-3.5
C/C(=N\NC(=O)C(=O)N/N=C(\C)c1cccc(O)c1)c1cccc(O)c1,1,-1.3,54.9*,1.3,-2.8,-16.5
C/C(N)=C(/C#N)C(=O)CSc1n[nH]c(-c2ccccc2Br)n1,1,x,91.9*,0.6,1.5,-4.6
COCCn1c(COc2ccc(Cl)cc2)nnc1SCC(N)=O,1,62.5*,3.6,0.4,1.5,-11.7
CCN1C(=O)/C(=C\C(=O)c2cccs2)c2cc(Br)ccc21,1,8.0,-2.0,0.0,-2.2,6.1
O=C(O)c1cc(-c2ccccc2)n[nH]1,1,x,85.9*,0.1,2.3,-14.7
CCOc1ccc(N=c2oc3cc(O)ccc3cc2C(=O)NCC2CCCO2)cc1 (configuration not stated),0.9,x,0.5,4.8,8.8,-9.6
O=C(CCCN1C(=O)/C(=C/c2ccccc2Cl)SC1=S)NNC(=O)c1cccnc1,x,-2.4,x,-0.2,x,5.9
C=CCSc1n[nH]c(-c2ccc(OCCC)cc2)n1,1,-1.1,50.0*,-2.2,-0.7,-17.9
Cc1nnc(SCc2nnc(-c3cccs3)o2)n1C1CCCCC1,1,-7.9,-17.4,1.9,-4.8,-12.6
Cc1cc(NC(=O)c2cc3n(n2)C(C(F)(F)F)CC(c2ccc(Cl)c(Cl)c2)N3)no1 (configuration not stated),1,54.7*,-5.4,-0.9,1.4,15.0
CN(c1ccccc1)S(=O)(=O)c1cccc(C(=O)NCCc2ccc(O)c(O)c2)c1,0.9,-21.9,50.7*,-0.3,12.8,13.1
Cc1ccc(-c2nc(N=Nc3ccc(O)cc3)n[nH]2)cc1,0.7,-2.1,68.5*,0.0,33.3,-8.6
CCOC(=O)c1ccc(NC(=S)NCc2ccco2)cc1,x,2.0,x,0.4,x,4.8
CC(C)c1cc(C(=O)N/N=C/c2cccnc2)n[nH]1,1,8.3,62.9*,0.0,4.3,-27.4
SMILES,TNAP act hiacc,S1P3 antag,TNAP inh noacc,S1P4 ag,TNAP inh hi DEA,S1P4 antag
CCOc1ccc(C2Oc3nc(SC)nnc3-c3ccccc3N2C(C)=O)cc1OC (configuration not stated),1,54.7*,1.3,1.5,2.4,-15.6
CC(=O)c1sc(NC(=O)C=C(C)C)nc1C,1,-6.7,-6.3,0.2,-2.5,-4.3
Cc1[nH]c2ccccc2c1C(=O)CSc1n[nH]c(N)n1,1,-3.7,-5.6,-1.2,-3.8,-12.6
Cc1nc(NCC2CCCO2)c2nnn(Cc3c(F)cccc3Cl)c2n1 (configuration not stated),1,-9.4,-7.0,-0.7,-3.4,-22.3
CCOc1cc(N2CCOCC2)c(OCC)cc1NC(=O)CN1C(=O)NC(Cc2ccccc2)C1=O (configuration not stated),1,-7.0,-9.2,12.0*,-1.9,-30.5
O=C1C2C3C=CC(C3)C2C(=O)N1CCCCCCN1C(=O)C2C3C=CC(C3)C2C1=O (configuration not stated),1,-22.5,-2.1,-0.9,-3.2,-8.6
O=C(Cn1cncn1)N/N=C/c1cccnc1,x,-17.0,x,1.5,x,-41.4
CCC(CC)C(=O)Nc1cccc(-c2nc3ccccc3o2)c1,1.1,61.0*,-6.2,-1.0,-7.2,-17.5
CC(OC(=O)c1ccc(Cl)c(S(=O)(=O)Nc2ccc(F)cc2)c1)C(=O)NC(N)=O (configuration not stated),x,2.3,x,3.5,x,0.8
Cc1cc(C(=O)CSc2nnc(-c3cccnc3)n2-c2ccccc2F)c(C)n1C,x,-8.7,x,27.1*,x,-54.1
O=C(N/N=C/c1ccco1)c1cc(-c2ccc(Br)s2)[nH]n1,x,2.3,x,0.2,x,-11.3
OC(CN1C2=NCCCN2c2ccccc21)c1ccc(Cl)cc1 (configuration not stated),1.1,82.5*,-20.0,1.4,-9.0,6.1
CC(C(=O)NN=C(c1ccccc1)c1ccccc1)N1CCOCC1 (configuration not stated),1,-3.0,-9.2,-0.9,-3.8,-1.4
CCCSc1nnc(CSc2nc(C)cc(C)n2)n1C,1,9.8,-4.8,1.1,-4.2,-2.6
O=C(Nc1ccc(Cl)cc1)Nc1ccccc1C(=O)NCc1ccco1,1,53.6*,-8.5,0.5,0.3,-7.3
CCOc1ccc(C2CC(=O)n3nc(C45CC6CC(CC(C6)C4)C5)nc3S2)cc1OC (configuration not stated),1,x,84.8*,-1.6,-3.3,-4.5
CCCC(=O)n1nc(-c2ccc(Cl)cc2)nc1SC,1,-2.2,53.2*,-1.9,1.9,-3.9
O=C(c1nc2ccccn2c1CNCCn1ccc2ccccc21)N1CCOCC1,x,-0.7,x,0.0,x,-10.5
CC(=O)Nc1cccc(-c2nc3ccccc3c(=O)o2)c1,1,83.6*,-7.8,-0.3,1.2,-15.7
CCc1c(C)[nH]c2nc3ccccc3n2c1=O,1,x,51.1*,1.3,-0.7,-3.2
COc1ccc(-c2[nH]ncc2CN2CCCC2c2nonc2C)c(F)c1 (configuration not stated),1.1,3.1,51.3*,-1.8,-5.8,12.6
Cc1[nH]nc2c1C(C1CC=CCC1)C(C#N)=C(N)O2 (configuration not stated),1,30.0,72.4*,-0.1,2.1,7.4
Nc1ccc(C(=O)Nc2ccc(NC(=O)c3ccco3)c(O)c2)cc1,x,-2.1,x,-0.6,x,-4.8
Cc1ccnc(NC(=O)CCC(=O)N(CC(=O)NC(C)(C)C)c2ccc3c(c2)OCCO3)c1,1,-3.6,-11.5,0.6,-4.3,-16.2

# Screening results: PubChem, several laboratories
